Reference: ChEMBL document CHEMBL3351725, “Design, synthesis and biological evaluation of (E)-3-(3,4-dihydroxyphenyl)acrylylpiperazine derivatives as a new class of tubulin polymerization inhibitors” (Bioorg Med Chem, 2014)
≈ marks a conversion by molar mass, not a printed value.

Assays:
MCF7 [1] = test: Antiproliferative activity against human MCF7 cells after 48 hrs by MTT assay; type: functional, cell-based; details: MCF7, 48 h
Method in brief: (§1)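 Cells diluted to 2 × 10⁴ cells/mL in complete medium, seeded in 96-well plates and incubated 24 h at 37 °C, 5% CO₂ before compound addition at preset concentrations; colchicine and CA-4 as positive references. After 48 h exposure, MTT added; 4 h later 10% SDS-5% isobutyl alcohol-0.01 M HCl extraction solution added, overnight at 37 °C, absorbance read at 570 nm.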

A549 = test: Antiproliferative activity against human A549 cells after 48 hrs by MTT assay; type: functional, cell-based; details: A549, 48 h; method in brief: as §1
[2] = Antiproliferative activity against mouse B16F10 cells after 48 hrs by MTT assay; type: functional, cell-based; details: B16-F10, 48 h; method in brief: as §1
Tubulin = Tubulin (Bos taurus, UniProt Q6B856+Q862L2+Q862F3); test: Inhibition of bovine brain tubulin polymerization after 20 mins by turbidimetric method
MCF7 [3] = test: Cell cycle arrest in human MCF7 cells after 24 hrs by flow cytometry; type: functional, cell-based
MCF7 [4] = test: Cell cycle arrest in human MCF7 cells assessed as accumulation at G0/G1 phase at 1 ug/ml after 24 hrs by flow cytometry (reference value: 62.34 %); type: functional
MCF7 [5] = test: Cell cycle arrest in human MCF7 cells assessed as accumulation at S phase at 1 ug/ml after 24 hrs by flow cytometry (reference value: 13.05 %); type: functional
MCF7 [6] = test: Cell cycle arrest in human MCF7 cells assessed as accumulation at G2/M phase at 1 ug/ml after 24 hrs by flow cytometry (reference value: 24.61 %); type: functional
MCF7 [7] = test: Cell cycle arrest in human MCF7 cells assessed as accumulation at G0/G1 phase at 2 ug/ml after 24 hrs by flow cytometry (reference value: 62.34 %); type: functional
MCF7 [8] = test: Cell cycle arrest in human MCF7 cells assessed as accumulation at S phase at 2 ug/ml after 24 hrs by flow cytometry (reference value: 13.05 %); type: functional
MCF7 [9] = test: Cell cycle arrest in human MCF7 cells assessed as accumulation at G2/M phase at 2 ug/ml after 24 hrs by flow cytometry (reference value: 24.61 %); type: functional

What does the source list for `O=C(/C=C/c1ccc(O)c(O)c1)N1CCN(c2ccccc2F)CC1`?
IC50 (MCF7 [1]): 1.38 µg/mL (≈ 4.03 µM); IC50 (A549): 1.43 µg/mL (≈ 4.18 µM); IC50 [2]: 2.43 µg/mL (≈ 7.1 µM); IC50 (Tubulin): 7.78 µM

Which IC50 (MCF7 [1]) does the source give for `O=C(/C=C/c1ccc(O)c(O)c1)N1CCN(c2cccc(Cl)c2)CC1` here?
The IC50 was 1.34 µg/mL (≈ 3.73 µM).

And the IC50 (A549)?
The IC50 was 1.29 µg/mL (≈ 3.6 µM).

And the IC50 [2]?
Its IC50 is 1.71 µg/mL (≈ 4.77 µM).

What about the IC50 (Tubulin) of the same compound?
Its IC50 is 5.28 µM.

What does the source list for `O=C(/C=C/c1ccc(O)c(O)c1)N1CCN(C(c2ccc(F)cc2)c2ccc(F)cc2)CC1`?
IC50 (MCF7 [1]): 0.43 µg/mL (≈ 0.955 µM); IC50 (A549): 0.73 µg/mL (≈ 1.62 µM); IC50 [2]: 0.52 µg/mL (≈ 1.15 µM); IC50 (Tubulin): 1.44 µM

Which IC50 (MCF7 [1]) does the source give for `O=C(/C=C/c1ccc(O)c(O)c1)N1CCN(c2ccc(F)cc2)CC1` here?
Its IC50 is 1.44 µg/mL (≈ 4.21 µM).

And the IC50 (A549)?
The IC50 was 1.25 µg/mL (≈ 3.65 µM).

And the IC50 [2]?
Its IC50 is 1.68 µg/mL (≈ 4.91 µM).

What about the IC50 (Tubulin) of the same compound?
The IC50 was 7.39 µM.

Which results are given for `O=C(/C=C/c1ccc(O)c(O)c1)N1CCN(c2ccc([N+](=O)[O-])cc2)CC1`?
IC50 (MCF7 [1]): 1.14 µg/mL (≈ 3.09 µM); IC50 (A549): 1.56 µg/mL (≈ 4.22 µM); IC50 [2]: 1.79 µg/mL (≈ 4.85 µM); IC50 (Tubulin): 4.86 µM

For `Cc1ccc(N2CCN(C(=O)/C=C/c3ccc(O)c(O)c3)CC2)c(C)c1`, which IC50 (MCF7 [1]) is on record?
Its IC50 is 0.78 µg/mL (≈ 2.21 µM).

What about the IC50 (A549) of the same compound?
Its IC50 is 1.02 µg/mL (≈ 2.89 µM).

What about the IC50 [2] of the same compound?
The IC50 was 1.43 µg/mL (≈ 4.06 µM).

And the IC50 (Tubulin)?
Its IC50 is 2.98 µM.

Which results are given for `COc1ccc(/C=C\c2cc(OC)c(OC)c(OC)c2)cc1O` [COMBRETASTATIN A4]?
IC50 (MCF7 [1]): 0.21 µg/mL (≈ 0.664 µM); IC50 (A549): 0.46 µg/mL (≈ 1.45 µM); IC50 [2]: 0.42 µg/mL (≈ 1.33 µM)

For `O=C(/C=C/c1ccc(O)c(O)c1)N1CCN(c2ccccn2)CC1`, which IC50 (MCF7 [1]) is on record?
Its IC50 is 1.82 µg/mL (≈ 5.59 µM).

And the IC50 (A549)?
Its IC50 is 2.32 µg/mL (≈ 7.13 µM).

What about the IC50 [2] of the same compound?
The IC50 was 3.01 µg/mL (≈ 9.25 µM).

What about the IC50 (Tubulin) of the same compound?
The IC50 was 11.61 µM.

For `O=C(/C=C/c1ccc(O)c(O)c1)N1CCN(c2cccc(C(F)(F)F)c2)CC1`, which IC50 (MCF7 [1]) is on record?
The IC50 was 1.24 µg/mL (≈ 3.16 µM).

What about the IC50 (A549) of the same compound?
Its IC50 is 1.74 µg/mL (≈ 4.43 µM).

And the IC50 [2]?
Its IC50 is 2.01 µg/mL (≈ 5.12 µM).

And the IC50 (Tubulin)?
Its IC50 is 5.89 µM.

What does the source list for `CCN1CCN(C(=O)/C=C/c2ccc(O)c(O)c2)CC1`?
IC50 (MCF7 [1]): 2.06 µg/mL (≈ 7.45 µM); IC50 (A549): 6.54 µg/mL (≈ 23.7 µM); IC50 [2]: 6.44 µg/mL (≈ 23.3 µM); IC50 (Tubulin): 12.78 µM

Which results are given for `COc1ccccc1N1CCN(C(=O)/C=C/c2ccc(O)c(O)c2)CC1`?
IC50 (MCF7 [1]): 0.54 µg/mL (≈ 1.52 µM); IC50 (A549): 0.98 µg/mL (≈ 2.77 µM); IC50 [2]: 1.23 µg/mL (≈ 3.47 µM); IC50 (Tubulin): 1.72 µM

With `COc1ccc(N2CCN(C(=O)/C=C/c3ccc(O)c(O)c3)CC2)cc1` as the compound, how does the IC50 (MCF7 [1]) read?
The IC50 was 0.52 µg/mL (≈ 1.47 µM).

What about the IC50 (A549) of the same compound?
The IC50 was 0.93 µg/mL (≈ 2.62 µM).

What about the IC50 [2] of the same compound?
Its IC50 is 1.21 µg/mL (≈ 3.41 µM).

What about the IC50 (Tubulin) of the same compound?
The IC50 was 1.86 µM.

Which IC50 (MCF7 [1]) does the source give for `O=C(/C=C/c1ccc(O)c(O)c1)N1CCN(c2ccccc2)CC1` here?
Its IC50 is 1.03 µg/mL (≈ 3.18 µM).

And the IC50 (A549)?
The IC50 was 1.32 µg/mL (≈ 4.07 µM).

And the IC50 [2]?
The IC50 was 1.78 µg/mL (≈ 5.49 µM).

And the IC50 (Tubulin)?
The IC50 was 3.14 µM.

What does the source list for `O=C(/C=C/c1ccc(O)c(O)c1)N1CCN(c2ccccc2Cl)CC1`?
IC50 (MCF7 [1]): 1.36 µg/mL (≈ 3.79 µM); IC50 (A549): 1.44 µg/mL (≈ 4.01 µM); IC50 [2]: 1.82 µg/mL (≈ 5.07 µM); IC50 (Tubulin): 5.46 µM

For `COc1cccc(N2CCN(C(=O)/C=C/c3ccc(O)c(O)c3)CC2)c1`, which IC50 (MCF7 [1]) is on record?
The IC50 was 0.92 µg/mL (≈ 2.6 µM).

What about the IC50 (A549) of the same compound?
The IC50 was 1.27 µg/mL (≈ 3.58 µM).

And the IC50 [2]?
The IC50 was 1.46 µg/mL (≈ 4.12 µM).

And the IC50 (Tubulin)?
The IC50 was 3.08 µM.

What does the source list for `O=C(/C=C/c1ccc(O)c(O)c1)N1CCN(c2cccc(Cl)c2Cl)CC1`?
IC50 (MCF7 [1]): 1.12 µg/mL (≈ 2.85 µM); IC50 (A549): 1.68 µg/mL (≈ 4.27 µM); IC50 [2]: 2.01 µg/mL (≈ 5.11 µM); IC50 (Tubulin): 4.42 µM

With `O=C(/C=C/c1ccc(O)c(O)c1)N1CCN(C(c2ccccc2)c2ccccc2)CC1` as the compound, how does the IC50 (MCF7 [1]) read?
Its IC50 is 0.32 µg/mL (≈ 0.772 µM).

What about the IC50 (A549) of the same compound?
The IC50 was 0.54 µg/mL (≈ 1.3 µM).

What about the IC50 [2] of the same compound?
Its IC50 is 0.44 µg/mL (≈ 1.06 µM).

And the IC50 (Tubulin)?
The IC50 was 0.92 µM.

And the Activity (MCF7 [3])?
Its Activity is “Dose-dependent effect”.

What about the Activity (MCF7 [4]) of the same compound?
Its Activity is 18.33%.

What about the Activity (MCF7 [5]) of the same compound?
Its Activity is 18.18%.

And the Activity (MCF7 [6])?
The Activity was 63.39%.

And the Activity (MCF7 [7])?
The Activity was 2.63%.

What about the Activity (MCF7 [8]) of the same compound?
Its Activity is 13.01%.

And the Activity (MCF7 [9])?
The Activity was 84.36%.

Which IC50 (MCF7 [1]) does the source give for `O=C(/C=C/c1ccc(O)c(O)c1)N1CCN(c2ccc(Cl)c(Cl)c2)CC1` here?
Its IC50 is 1.28 µg/mL (≈ 3.25 µM).

What about the IC50 (A549) of the same compound?
Its IC50 is 1.74 µg/mL (≈ 4.42 µM).

And the IC50 [2]?
Its IC50 is 1.66 µg/mL (≈ 4.22 µM).

What about the IC50 (Tubulin) of the same compound?
Its IC50 is 4.93 µM.

With `O=C(/C=C/c1ccc(O)c(O)c1)N1CCN(Cc2ccccc2)CC1` as the compound, how does the IC50 (MCF7 [1]) read?
Its IC50 is 1.48 µg/mL (≈ 4.37 µM).

What about the IC50 (A549) of the same compound?
The IC50 was 2.98 µg/mL (≈ 8.81 µM).

And the IC50 [2]?
Its IC50 is 3.12 µg/mL (≈ 9.22 µM).

And the IC50 (Tubulin)?
The IC50 was 9.28 µM.

Which results are given for `COc1cc2c(c(OC)c1OC)-c1ccc(OC)c(=O)cc1[C@@H](NC(C)=O)CC2` [COLCHICINE]?
IC50 (MCF7 [1]): 0.39 µg/mL (≈ 0.976 µM); IC50 (A549): 0.58 µg/mL (≈ 1.45 µM); IC50 [2]: 0.48 µg/mL (≈ 1.2 µM); Activity (MCF7 [4]): 4.6%; Activity (MCF7 [5]): 11.78%; Activity (MCF7 [6]): 83.62%

Which results are given for `O=C(/C=C/c1ccc(O)c(O)c1)N1CCN(C(c2ccccc2)c2ccc(Cl)cc2)CC1` (configuration not stated)?
IC50 (MCF7 [1]): 0.48 µg/mL (≈ 1.07 µM); IC50 (A549): 0.8 µg/mL (≈ 1.78 µM); IC50 [2]: 0.68 µg/mL (≈ 1.51 µM); IC50 (Tubulin): 1.56 µM
